The list is not random: actives were taken first. Their share in the collection is about 4.1%.
UBC13 polyUb: human UBC13 polyubiquitination inhibition; P61088; UBC13 polyubiquitin chain formation, TR-FRET; inhibition, % at 20 µM; 330,000 tested, 0.47% active; in the data active = inhibition above about 45%, passing the limit was not always enough
Target sequence (P61088 whole entry, looked up): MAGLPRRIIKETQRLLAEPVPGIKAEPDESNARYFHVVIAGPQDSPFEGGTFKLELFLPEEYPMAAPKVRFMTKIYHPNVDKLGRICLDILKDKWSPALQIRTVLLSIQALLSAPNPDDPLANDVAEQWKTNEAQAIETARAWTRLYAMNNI
UPR XBP1 act: adaptive UPR (XBP1) activation; AID 463104; 330,000 tested, 0.33% active; activation, % at 20 µM; CHO-XBP1 luciferase reporter, IRE1-XBP1 UPR activation, luminescence; percent of tunicamycin response, DMSO as zero;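 active = versus positive control, 20 µM dose yields 30% or more activation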;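 also: 100% = tunicamycin at 10 µg/mL and 0% = DMSO only wells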
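Material: IRE1-XBP1 luciferase reporter CHO line / Quantity: one thousand reporter cells per well / Buffer or medium: F12 with 10% serum / Compound: 20 µM single concentration, DMSO 1% / Times: 6 h treatment, 37 °C / Detection: Steady-Glo luciferase glow luminescence, 10 min after reagent addition / Benchmarks: tunicamycin high, DMSO low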
Apaf1 inhib: inhibitors of human Apaf-1 apoptosome; O14727; reconstituted apoptosome caspase-3 activity, DEVD-Rh110 fluorescence; inhibition, % at 20 µM; 330,000 tested, 0.71% active; AID 489030; active = inhibition of at least 40% at 20 µM;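 also: plate controls were DMSO wells for no effect and DEVD-CHO caspase inhibitor wells for full effect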
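System: reconstituted apoptosome with Apaf-1, cytochrome c, caspase-9, procaspase-3, dATP; Signal: Rh110 fluorescence intensity; Schedule: 30 min compound preincubation, 50 min activation, room temperature; Reagent: cytochrome c trigger plus (Z-DEVD)2-Rh110 caspase-3 substrate.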
CHOP UPR activ: apoptotic UPR (CHOP) activation; 330,000 tested, 0.34% active; activation, % at 10 µM; AID 449763; CHO-CHOP luciferase reporter, luminescence; percent of tunicamycin response over DMSO baseline;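 active = at 10 µM dose, activation of 40% or more, normalized to positive control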;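 also: 100% = tunicamycin at 10 µg/mL and 0% = DMSO alone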
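Test system: CHO-CHOP cells, stable luciferase reporter of PERK-eIF2a-CHOP signalling | Quantity: 500 CHO-CHOP cells per well | Buffer or medium: F12 plus 10% serum | Compound dosing: 10 µM single point, 0.5% DMSO | Schedule: 6 h compound treatment, 37 °C | Signal: Luciferase luminescence | Control set: Tunicamycin high control, DMSO low control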
Mdm2-MdmX inh: human Mdm2/MdmX binding inhibition; O15151+Q00987; SaOS-2 split-luciferase Mdm2/MdmX complementation, luminescence; inhibition, % at 8 µM; 330,000 tested, 3% active;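 active = inhibition of at least 50% at 8 µM in the primary screen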
Mdm2-MdmX conf: confirmation of human Mdm2/MdmX interaction inhibitors; shares compounds with Mdm2-MdmX inh; Mdm2-MdmX binding, luminescent assay; inhibition, % at 8 µM; 10,000 tested, 55% active; in the data active = inhibition above about 40%
Full FLuc ctr: inhibits full-length luciferase, flagging false Mdm2/MdmX hits | shares compounds with Mdm2-MdmX inh | SaOS-2 full-length luciferase counterscreen, luminescence | inhibition, % at 8 µM | 6,200 tested, 77% active | AID 504607;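 active = mean inhibition at 8 µM reaching about 37%, which flags the compound as non-specific, limit read from the data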;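 also: p53-null SaOS-2 cells with luciferase driven by a doxycycline-inducible promoter; compound on cells about two nights before reading with doxycycline added after day one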
Active calls of the source: *; ? = inconclusive; · = no result shown.

SMILES	UBC13 polyUb	UPR XBP1 act	Apaf1 inhib	CHOP UPR activ	Mdm2-MdmX inh	Mdm2-MdmX conf	Full FLuc ctr
O=C(O)C1CCN(c2nc(-c3ccccc3)nc3c2oc2ccccc23)CC1	-16	6	3	1	8	·	·
CC(O)CSc1nc2c(c(=O)[nH]c(=O)n2C)n1Cc1ccccc1Cl (stereo unspecified)	-2	-6	3	-1	15	·	·
O=C1c2ccccc2C(=O)c2c(Nc3ccc(CCO)cc3)ccc(O)c21	-13	0	28	2	72*	35	33
CCCCCCN(C(=O)CCCCCN1C(=O)NC(c2ccc(C(C)(C)C)cc2)C(C(=O)OCc2ccccc2)=C1C)C(C(=O)NCCCC)c1ccc(OCC(=O)OC)c(C(=O)OC)c1 (stereo unspecified)	-26	-2	34	4	77*	5	·
Cc1ccc(NC(=O)COC(=O)/C=C/c2c(C)nn(-c3ccc(F)cc3)c2Cl)cc1F	-4	1	11	0	52*	3	·
CCCCOC(=O)Cn1c2ccc(OC)cc2c2nc3ccccc3nc21	-10	-1	-6	-1	75*	20	·
Cc1cccc2sc(NNC(=O)c3cc(-c4cccs4)nc4ccccc34)nc12	?	-2	10	0	82*	51*	61*
Cc1ccc(NC(=O)CN2CCN(C)CC2)cc1Br	4	-7	-10	0	20	·	·
O=C1CC(C(=O)N2CCc3ccccc32)CN1c1ccc(F)cc1 (stereo unspecified)	-8	1	8	2	12	·	·
O=C1OC(=O)c2cc([N+](=O)[O-])ccc21	5	-2	4	-2	27	·	·
CCOc1ccc(N2CC(C(=O)Nc3ncccc3C)CC2=O)cc1 (stereo unspecified)	0	-4	-13	0	-8	·	·
O=C(CCCC(=O)N/N=C\c1ccccn1)N/N=C\c1ccccn1	-10	-4	-12	-1	13	·	·
COc1ccc(CCC(=O)Nc2cccc(S(=O)(=O)N(C)C)c2)cc1OC	-11	-2	0	-2	19	·	·
CCc1ccc(-c2cc(C(=O)N/N=C/c3c[nH]c4ccccc34)[nH]n2)cc1	7	1	-5	1	62*	51*	101*
C=CCOC(=O)c1[nH]c2c(c1C)C(=O)CC(c1ccco1)C2 (stereo unspecified)	4	12	9	-2	63*	55*	86*
COc1ccccc1N1CCN(Cc2cc(Br)c(O)c3ncccc23)CC1	-42	7	-3	26	61*	60*	60*
COC(=O)c1ccc(C(=O)NC(=S)Nc2ccc3nc(SC)sc3c2)cc1	0	29	-7	17	81*	25	·
CC(=O)OCC1OC(OC(C)=O)C(NC(=O)c2cccnc2)C(OC(C)=O)C1OC(C)=O (stereo unspecified)	-3	1	6	3	-11	·	·
Cc1ccccc1CCNC(=O)Cn1ccc2cc(S(=O)(=O)N3CCCC3)ccc21	3	-5	8	1	12	·	·
C[C@@H]1CC=C[C@H]2[C@H]1C(=O)N(Cc1ccccc1)[C@H]2c1ccoc1	-12	0	15	2	5	·	·
Nc1c(C(=O)NC2CCCC2)c2nc3ccccc3nc2n1/N=C/c1ccco1	10	7	8	5	73*	9	·
CC1CCCC(C)N1C(=O)CSc1nc2c(c(=O)n(C)c(=O)n2C)n1C (stereo unspecified)	8	-7	3	3	-7	·	·
COc1ccc(OCC2CCNCC2)cc1	1	-5	-2	3	-19	·	·
COc1cc(/C=N\NC(=O)CN2CCOCC2)ccc1OCC(=O)Nc1ccc(C)c(C)c1	-2	2	11	1	5	·	·
O=C(CN1C(=O)NC2(CCCC2)C1=O)Nc1ccccc1F	5	0	0	-1	-5	·	·
SMILES	UBC13 polyUb	UPR XBP1 act	Apaf1 inhib	CHOP UPR activ	Mdm2-MdmX inh	Mdm2-MdmX conf	Full FLuc ctr
CC(=O)c1cccc(NC(=O)CNC(=O)c2sc3ccccc3c2Cl)c1	-2	-2	4	3	76*	48*	55*
CCOC(=O)c1c(NC(=O)CSc2nnc(-c3c[nH]c4ccccc34)n2C)sc2c1CCCC2	-17	0	18	-1	61*	15	·
COc1cc(C(=O)Nc2cccc(S(=O)(=O)NCc3ccco3)c2)cc(OC)c1OC	15	-2	-10	0	69*	40	98*
CCN1C=CC(=C2C(=O)c3ccccc3C2=O)C=C1	-28	-9	-9	-11	72*	78*	37*
Cc1cc2c(cc(C(=O)OCC(=O)NCc3cccs3)n2C(C)C)o1	0	12	10	0	63*	50*	77*
COc1cc(C(=O)/C=C/c2cccnc2)c([N+](=O)[O-])cc1OC	-7	-1	-3	10	55*	20	·
O/N=C\c1ccc2noc(-c3ccc(Cl)cc3)c2c1	-10	3	0	1	35	·	·
Cc1ccc2sc(N(CCCN(C)C)C(=O)CCS(=O)(=O)c3ccccc3)nc2c1C	11	-9	25	-10	60*	57*	30
CCOC(=O)c1c(C)[nH]c(C)c1C(=O)COC(=O)/C=C/c1ccc(OC)cc1	2	-2	21	2	69*	77*	53*
C[C@@]12C(=O)Nc3cc(F)c(F)cc3C(=O)N1[C@H]1c3cc(Cl)ccc3OC[C@@H]1[C@@H]2c1ccccc1	-4	9	13	4	51*	34	·
Oc1ccc(F)c2cccnc12	-5	6	0	5	4	·	·
Cc1ccc(-c2nnc(N3CCN(C(=O)c4cccs4)CC3)c3ccccc23)cc1	7	-5	10	1	55*	13	·
Cc1cc(NC(=O)Nc2ccc(OCc3ccccc3)cc2)n(C)n1	2	4	0	0	-3	·	·
CCOc1ccccc1CNc1ncnc2ccc(-c3c(C)noc3C)cc12	44	-3	10	-1	79*	54*	43*
CC(=C/c1ccccc1)/C=N/n1c(-c2ccncc2)n[nH]c1=S	-3	0	8	-1	74*	78*	53*
Nc1nc(Cl)nc2c1ncn2[C@H]1C[C@H](O)[C@@H](CO)O1	-2	1	5	-4	87*	74*	22
CCOc1ccc(Oc2c(/C=N/NC(=O)COc3ccccc3OC)c(C)nn2-c2ccccc2)cc1	-18	3	27	1	56*	1	·

Compound activity deposited in PubChem BioAssay by Sanford-Burnham Center for Chemical Genomics.
